Published values collected from several papers.
Each line is one published result; the experiments were not run side by side.
Cell line: PC-3
Effect on: cell growth or viability

COC1=CC(=O)N(C(=O)[C@@H](CCC(Cl)(Cl)Cl)NC(=O)C(C)(C)C)[C@@H]1CCC(Cl)(Cl)Cl
IC50 (resazurin; 72 h): 13 µM

COc1ccnc(COc2ccc(NC(=O)Nc3cc(F)cc(F)c3)cc2)c1OC
IC50 (MTT; 72 h): > 100 µM

O=C(N/N=C/CN1CCCCC1)Nc1cc2c(Nc3ccc(F)c(Cl)c3)ncnc2cc1O[C@H]1CCOC1
IC50 (MTT; 72 h): 0.81 µM

C=CS(=O)(=O)Nc1ccc(Cn2cc(C[C@@]3(O)C[C@@H]4c5cc(OCc6cc(C)cc(C)c6)c(OCc6cc(C)cc(C)c6)cc5CCN4[C@@H](C)C3)nn2)cc1
IC50 (MTT): 0.576 µM

COCCCOc1ccnc(COc2ccc(NC(=O)Nc3ccc(Cl)c(C(F)(F)F)c3)cc2)c1C
IC50 (MTT; 72 h): > 100 µM

CC(C)c1n[nH]c2c(Nc3ccccc3)nc(CNCc3ccccc3)cc12
IC50 (MTS; 48 h): 5.8 µM

COc1cc2ncnc(Nc3ccc(F)c(Cl)c3)c2cc1NC(=O)N/N=C/c1cccn1CCN(C)C
IC50 (MTT; 72 h): 1.25 µM

Cc1cc(C)cc(COc2cc3c(cc2OCc2cc(C)cc(C)c2)[C@H]2C[C@](O)(Cc4cn(CCc5ccc(N)cc5)nn4)C[C@H](C)N2CC3)c1
IC50 (MTT): 0.49 µM

O=C(/C=C/c1ccc(CN(CCO)CCc2c[nH]c3ccccc23)cc1)NO
IC50 (resazurin; 72 h): 0.071 µM

COc1cc2ncnc(Nc3ccc(F)c(Cl)c3)c2cc1NC(=O)N/N=C/CN1CCN(C)CC1
IC50 (MTT; 72 h): 5.03 µM

COc1ccc(NC(=O)Nc2ccc(OCc3nccc(OC)c3OC)cc2)cc1
IC50 (MTT; 72 h): 46.4 µM

C[C@H]1O[C@@H](n2cc(F)c(=O)[nH]c2=O)[C@H](O)[C@@H]1O
IC50 (CCK-8; 48 h): > 50 µM

O=C(N/N=C/CN1CCOCC1)Nc1cc2c(Nc3ccc(F)c(Cl)c3)ncnc2cc1O[C@H]1CCOC1
IC50 (MTT; 72 h): 3.39 µM

Cc1cc(C)cc(COc2cc3c(cc2OCc2cc(C)cc(C)c2)[C@H]2C[C@](O)(Cc4cn(Cc5ccc(NC(=O)/C=C/CN(C)C)cc5)nn4)C[C@H](C)N2CC3)c1
IC50 (MTT): 0.345 µM

CC(C)C[C@H](NC(=O)[C@H](Cc1ccccc1)NC(=O)c1cnccn1)B(O)O
IC50 (ATP luminescence): 0.012 µM

COc1ccnc(COc2ccc(NC(=O)Nc3ccc(Cl)cc3)cc2)c1OC
IC50 (MTT; 72 h): > 100 µM

O=C(N/N=C/c1cccn1CCCN1CCCCC1)Nc1cc2c(Nc3ccc(F)c(Cl)c3)ncnc2cc1O[C@H]1CCOC1
IC50 (MTT; 72 h): 0.15 µM

O=C(/C=C/c1ccc2ncn(Cc3ccccc3F)c(=O)c2c1)NO
IC50 (SRB; 48 h): 0.639 µM

Cc1cc(C)cc(COc2cc3c(cc2OCc2cc(C)cc(C)c2)[C@H]2C[C@](O)(Cc4cn(Cc5ccc(Cl)c(Cl)c5)nn4)C[C@H](C)N2CC3)c1
IC50 (MTT): 0.381 µM

O=C(N/N=C/c1cccn1CCN1CCCC1)Nc1cc2c(Nc3ccc(F)c(Cl)c3)ncnc2cc1O[C@H]1CCOC1
IC50 (MTT; 72 h): 1.9 µM
